Data from ChEMBL document CHEMBL1127575, “Synthesis of androst-5-en-7-ones and androsta-3,5-dien-7-ones and their related 7-deoxy analogs as conformational and catalytic probes for the active site of aromatase” (J Med Chem, 1994).

target: T1, Aromatase (Homo sapiens, UniProt P11511); assay: Time dependent inactivation of aromatase cytochrome P450 19A1 from Kitz-Wilson plot
T1 sequence (P11511 whole entry): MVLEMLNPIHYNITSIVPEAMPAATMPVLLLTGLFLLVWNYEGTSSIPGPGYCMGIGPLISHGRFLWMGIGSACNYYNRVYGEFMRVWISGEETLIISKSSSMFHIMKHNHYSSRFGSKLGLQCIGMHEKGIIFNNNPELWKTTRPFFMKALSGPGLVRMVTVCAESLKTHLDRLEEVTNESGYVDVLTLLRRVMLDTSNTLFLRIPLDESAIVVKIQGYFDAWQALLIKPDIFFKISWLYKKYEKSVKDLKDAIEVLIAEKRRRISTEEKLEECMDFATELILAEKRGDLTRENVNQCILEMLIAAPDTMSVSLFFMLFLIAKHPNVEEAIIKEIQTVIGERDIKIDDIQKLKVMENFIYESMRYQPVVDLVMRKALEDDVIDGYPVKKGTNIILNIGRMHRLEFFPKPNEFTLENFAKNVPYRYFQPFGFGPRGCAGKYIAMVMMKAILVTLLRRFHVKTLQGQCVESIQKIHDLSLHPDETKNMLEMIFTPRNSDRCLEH
Procedure, shortened: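 Human placental microsomes (105000g pellet, washed with 0.05 mM dithiothreitol, lyophilized) incubated with inhibitor plus NADPH in 67 mM phosphate buffer in air. Residual aromatase activity then measured in 5-min kinetic assay by 3H2O release from [1β-3H]androstenedione. Pseudo-first-order loss over first 12 min analysed by Kitz-Wilson method. Double-reciprocal plot of kobs versus inhibitor concentration gave kinact and Ki. Points are means of duplicates.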

Q: For `CC12CCC3C(C(=O)C=C4C=CCCC43CO)C1CCC2=O` (stereo unspecified), which Ki is on record?
A: 7 µM

Q: And the kinact?
A: 0.00147 s⁻¹

Q: How did the Ki turn out when `CC12CCC3C(C(=O)C=C4C=CCCC43C=O)C1CCC2=O` (stereo unspecified) was run?
A: 2.9 µM

Q: What about the kinact of the same molecule?
A: 0.00315 s⁻¹

target: T1, Aromatase; assay: Binding affinity for aromatase cytochrome P45019A1 by analysis of Dixon plot

Q: `CC12CCC3C4CCC(=O)C=C4CCC3C1CCC2=O` (stereo unspecified) was tested. Which Ki did it give?
A: 0.14 µM

Q: `C[C@]12CCC(=O)C=C1CC[C@@H]1[C@@H]2CC[C@]2(C)C(=O)CC[C@@H]12` [ANDROSTENEDIONE] was tested. Which Ki did it give?
A: 0.02 µM

Q: With `CC12CCC3C(CC=C4CCCCC43CO)C1CCC2O` (stereo unspecified) as the molecule, how does the Ki read?
A: 9.8 µM

Q: With `CC12CCC3C(CC=C4CCCCC43C=O)C1CCC2=O` (stereo unspecified) as the molecule, how does the Ki read?
A: 1.4 µM

target: T1, Aromatase; assay: In vitro competitive inhibitory activity was measured on Cytochrome P450 19A1 of human placental microsomes

Q: `CC12CCC3C4CCCCC4=CC(=O)C3C1CCC2=O` (stereo unspecified) was tested. Which IC50 did it give?
A: 28 µM

Q: For `CC12CCC3C(CC=C4C=CCCC43C)C1CCC2=O` (stereo unspecified), which IC50 is on record?
A: 0.34 µM

Q: `CC12CCC3C(C(=O)C=C4CCCCC43C)C1CCC2=O` (stereo unspecified) was tested. Which IC50 did it give?
A: 1.8 µM

Q: How did the IC50 turn out when `CC12CCC=CC1=CCC1C2CCC2(C)C1CC[C@@H]2O` (stereo partly specified) was run?
A: 18 µM

Q: `CC12CCC3C(C(=O)C=C4C=CCCC43CO)C1CCC2=O` (stereo unspecified) was tested. Which IC50 did it give?
A: 60 µM

Q: `C[C@]12CCCCC1=CC[C@@H]1[C@@H]2CC[C@]2(C)C(=O)CC[C@@H]12` was tested. Which IC50 did it give?
A: 0.66 µM

Q: Which IC50 does the source give for `CC12CCCCC1=CCC1C2CCC2(C)C(O)CCC12` (stereo unspecified) here?
A: 30 µM

Q: How did the IC50 turn out when `CC12CCC3C4CCC(=O)C=C4CCC3C1CCC2=O` (stereo unspecified) was run?
A: 1.2 µM

Q: `C[C@]12CCC(=O)C=C1CC[C@@H]1[C@@H]2CC[C@]2(C)C(=O)CC[C@@H]12` [ANDROSTENEDIONE] was tested. Which IC50 did it give?
A: 0.3 µM

Q: Which IC50 does the source give for `CC12CCC3C(C(=O)C=C4CCCCC43C=O)C1CCC2=O` (stereo unspecified) here?
A: 60 µM

Q: `CC12CCC3C(C(=O)C=C4CCCCC43CO)C1CCC2=O` (stereo unspecified) was tested. Which IC50 did it give?
A: 56 µM

Q: With `CC12CCC3C(CC=C4CCCCC43CO)C1CCC2O` (stereo unspecified) as the molecule, how does the IC50 read?
A: 62 µM

Q: How did the IC50 turn out when `CC12CCC3C(C(=O)C=C4CCCCC43CO)C1CCC2O` (stereo unspecified) was run?
A: 140 µM

Q: For `CC12CCC3C4CCC=CC4=CC(=O)C3C1CCC2=O` (stereo unspecified), which IC50 is on record?
A: 33 µM

Q: `CC12CCC3C(C(=O)C=C4C=CCCC43C)C1CCC2=O` (stereo unspecified) was tested. Which IC50 did it give?
A: 1.8 µM

Q: `CC12CCC=CC1=CC(=O)C1C2CCC2(C)C1CC[C@@H]2O` (stereo partly specified) was tested. Which IC50 did it give?
A: 42 µM

Q: How did the IC50 turn out when `CC12CCC3C(C(=O)C=C4C=CCCC43C=O)C1CCC2=O` (stereo unspecified) was run?
A: 11 µM

Q: For `CC12CCC3C(CC=C4CCCCC43C)C1C[C@@H](Br)C2=O` (stereo partly specified), which IC50 is on record?
A: 55 µM

Q: Which IC50 does the source give for `C[C@]12CC[C@H]3[C@@H](CC=C4CCCC[C@@]43CO)[C@@H]1CCC2=O` here?
A: 6.9 µM

Q: With `CC12CCC3C(CC=C4CCCCC43C=O)C1CCC2=O` (stereo unspecified) as the molecule, how does the IC50 read?
A: 9 µM

Q: Which IC50 does the source give for `CC12CCCCC1=CC(=O)C1C2CCC2(C)C(O)CCC12` (stereo unspecified) here?
A: 42 µM

target: T1, Aromatase; assay: Time dependent inactivation of Cytochrome P450 19A1 was obtained by Kitz-Wilson plot

Q: `CC12CCC3C4CCCCC4=CC(=O)C3C1CCC2=O` (stereo unspecified) was tested. Which Ki did it give?
A: 2.6 µM

Q: And the kinact?
A: 0.00113 s⁻¹

Q: For `CC12CCC3C(C(=O)C=C4CCCCC43C)C1CCC2=O` (stereo unspecified), which Ki is on record?
A: 0.15 µM

Q: And the kinact?
A: 0.00115 s⁻¹

Q: What does the source list for `CC12CCC3C(C(=O)C=C4CCCCC43C=O)C1CCC2=O` (stereo unspecified)?
A: Ki: 20 µM; kinact: 0.00238 s⁻¹

Q: How did the Ki turn out when `CC12CCC3C(C(=O)C=C4CCCCC43CO)C1CCC2=O` (stereo unspecified) was run?
A: 11 µM

Q: What about the kinact of the same molecule?
A: 0.000967 s⁻¹

Q: `CC12CCC3C(C(=O)C=C4C=CCCC43C)C1CCC2=O` (stereo unspecified) was tested. Which Ki did it give?
A: 0.18 µM

Q: And the kinact?
A: 0.00198 s⁻¹

target: T1, Aromatase; assay: The binding affinity was determined on Cytochrome P450 19A1 by analysis of Dixon plot

Q: With `CC12CCC3C4CCCCC4=CC(=O)C3C1CCC2=O` (stereo unspecified) as the molecule, how does the Ki read?
A: 2.4 µM

Q: Which Ki does the source give for `CC12CCC3C(CC=C4C=CCCC43C)C1CCC2=O` (stereo unspecified) here?
A: 0.058 µM

Q: For `CC12CCC3C(C(=O)C=C4CCCCC43C)C1CCC2=O` (stereo unspecified), which Ki is on record?
A: 0.25 µM

Q: How did the Ki turn out when `CC12CCC=CC1=CCC1C2CCC2(C)C1CC[C@@H]2O` (stereo partly specified) was run?
A: 2 µM

Q: Which Ki does the source give for `CC12CCC3C(C(=O)C=C4C=CCCC43CO)C1CCC2=O` (stereo unspecified) here?
A: 15 µM

Q: Which Ki does the source give for `C[C@]12CCCCC1=CC[C@@H]1[C@@H]2CC[C@]2(C)C(=O)CC[C@@H]12` here?
A: 0.12 µM

Q: `CC12CCCCC1=CCC1C2CCC2(C)C(O)CCC12` (stereo unspecified) was tested. Which Ki did it give?
A: 3 µM

Q: How did the Ki turn out when `CC12CCC3C(C(=O)C=C4CCCCC43C=O)C1CCC2=O` (stereo unspecified) was run?
A: 13 µM

Q: With `CC12CCC3C(C(=O)C=C4CCCCC43CO)C1CCC2=O` (stereo unspecified) as the molecule, how does the Ki read?
A: 11 µM

Q: For `CC12CCC3C(C(=O)C=C4CCCCC43CO)C1CCC2O` (stereo unspecified), which Ki is on record?
A: 45 µM

Q: How did the Ki turn out when `CC12CCC3C4CCC=CC4=CC(=O)C3C1CCC2=O` (stereo unspecified) was run?
A: 3 µM

Q: Which Ki does the source give for `CC12CCC3C(C(=O)C=C4C=CCCC43C)C1CCC2=O` (stereo unspecified) here?
A: 0.22 µM

Q: `CC12CCC=CC1=CC(=O)C1C2CCC2(C)C1CC[C@@H]2O` (stereo partly specified) was tested. Which Ki did it give?
A: 5.3 µM

Q: Which Ki does the source give for `CC12CCC3C(C(=O)C=C4C=CCCC43C=O)C1CCC2=O` (stereo unspecified) here?
A: 1.8 µM

Q: `CC12CCC3C(CC=C4CCCCC43C)C1C[C@@H](Br)C2=O` (stereo partly specified) was tested. Which Ki did it give?
A: 11 µM

Q: For `C[C@]12CC[C@H]3[C@@H](CC=C4CCCC[C@@]43CO)[C@@H]1CCC2=O`, which Ki is on record?
A: 1 µM

Q: With `CC12CCCCC1=CC(=O)C1C2CCC2(C)C(O)CCC12` (stereo unspecified) as the molecule, how does the Ki read?
A: 5.5 µM
